Lmaj promast: Leishmania major promastigote growth inhibition, primary screen; Leishmania major promastigotes, resazurin fluorescence viability; inhibition, % at 10 µM; 200,000 tested, 9% active;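 further: promastigotes grown with compound for 44 hours at 28 °C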
PfG6PD inh: PfG6PD enzyme inhibitors, primary screen, biochemical, fluorescence intensity, uHTS; PfGluPho enzyme, NADPH resazurin-diaphorase fluorescence; inhibition, % at 20 µM; 350,000 tested, 0.78% active; AID 504690, 2011;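 active means inhibition reaching at least a set limit at 20 µM in the primary screen, cut at about 59% in these data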;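 further: 0% = DMSO wells with substrate and 100% = DMSO wells lacking glucose-6-phosphate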
Diaphorase inh: diaphorase inhibitors and chemical oxidizers, primary screen, counter-screen for diaphorase-coupled primary assays, biochemical, uHTS, resorufin fluorescence. diaphorase resazurin-to-resorufin fluorescence, NADH, 16 min; bacterial (C. kluyveri) enzyme, not human. inhibition, % at 20 µM. 190,000 tested, 0.69% active. AID 1217, 2008;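 active means primary screen inhibition at 20 µM above a set limit, cut at about 50% in these data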;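 further: plate controls were DMSO with full reaction for no effect and wells lacking NADH for full effect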
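Assay system: diaphorase enzyme from Clostridium kluyveri; Input: enzyme working solution with 0.14 U/mL diaphorase; Timing: 16 min at room temperature; Technique: resorufin fluorescence, excitation 544 nm, emission 590 nm; Benchmarks: positive control minus NADH, DMSO neutral control.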
Redox H2O2 prof: compounds producing H2O2 with reducing agent – biochemical, NIH compound library profiling, artefact control for MLSCN library redox annotation, primary screen; DTT-dependent redox cycling H2O2, phenol red/HRP absorbance; 100% = 100 µM peroxide control, 0% = buffer; activation, % at 10 µM; 200,000 tested, 0.03% active; AID 878, 2007;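 active means activation of at least 50% relative to the plate's high and low controls in the primary single-dose screen; inactive means activation below 50%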;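 further: compound incubated with DTT at 0.8 mM final as the reducing agent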
G6PDH counter: L. mesenteroides G6PDH inhibitors, counter-screen for G6PDH-coupled screening assays, biochemical, Leuconostoc mesenteroides enzyme. glucose-6-phosphate dehydrogenase [Leuconostoc mesenteroides]. Purified L. mesenteroides G6PDH, diaphorase/resazurin coupled fluorescence, 45 min. inhibition, % at 5 µM. 200,000 tested, 0.12% active
Diaphorase act: compounds boosting diaphorase resazurin reduction – biochemical, uHTS, resorufin fluorescence, counter-screen for diaphorase-coupled primary assays, primary screen. activation factor at 20 µM. 190,000 tested, 0.005% active. Diaphorase/resazurin coupled assay, 16 min; active compounds read high; 1 = vehicle wells, 0 = NADH-free wells;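 active means diaphorase activity raised at least twofold by the compound at 20 µM; inactive means activation factor below 2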
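Material: Clostridium kluyveri diaphorase, purified enzyme; Quantity: enzyme 0.07 U/mL final; Medium: HEPES pH 7.4 buffer with MgCl2 and Tween 20; Dosing: single compound dose of 20 µM, 1% DMSO final; Schedule: 16 min reaction at room temperature; Measured by: red resorufin fluorescence at 544/590 nm excitation/emission.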
* = called active by the depositor; · = no result given. The sample as a whole holds a higher share of hits than the screen did. Unless noted, no stated cut-off is given here; in the data, active means inhibition above about 50%; inactive means the rest.

SMILES	Lmaj promast	PfG6PD inh	Diaphorase inh	Redox H2O2 prof	G6PDH counter	Diaphorase act
COc1ccc(CCN2CC(C(=O)NC3CCCCC3)CC2=O)cc1OC (centres undefined)	-14	3	-13	-1	3	1.1
CCN1/C(=C/c2ccc3cc(C)ccc3[n+]2CC)Sc2ccc3sccc3c21	·	61*	·	·	·	·
Cc1ccc(S(=O)(=O)Nc2ccc3c(c2)nc2n3CCN(Cc3ccccc3)C2)cc1	99*	12	16	2	-1	0.8
Nc1c(Cl)ncnc1N/N=C/c1ccc2ccccc2n1	100*	4	18	0	23	0.8
Cn1c(C(=O)NN)cc2cc(OCc3ccccc3)ccc21	·	1	·	·	·	·
CCCCOc1ccc(/C=N/NC(=O)c2csc(C)c2C)cc1	-11	2	16	0	3	0.8
COc1ccc(CCNC(=O)COC(=O)COc2ccc(C#N)cc2)cc1	-2	-8	-1	0	6	1
Clc1ccc(SCCOCCN2CCc3ccccc3C2)cc1	88*	-6	9	0	11	0.9
Cc1sc(NC(=S)NC(=O)C2CCCCC2)c(C(N)=O)c1C	63*	16	21	0	6	0.8
COC(=O)c1ccc(NS(=O)(=O)NC(=O)c2cn(C)c3ccccc23)cc1	·	-14	·	·	·	·
Cc1ccc(S(=O)(=O)Nc2cc(C(C)C)c(O)cc2C)cc1	76*	2	34	-4	11	0.7
O=C(/C=C/c1cccc(Cl)c1)N1CCC(Cc2ccccc2)CC1	50*	4	11	0	2	0.9
S=c1nc(-c2ccccc2)[nH]c2ccccc12	2	13	66*	0	-1	0.3
CCOC(=O)CNC(=O)C1COc2ccccc2O1 (centres undefined)	·	-6	·	·	·	·
C#CCOCCOCCOCCNc1nc(N2CCN(C(=O)[C@H](CCC(=O)O)n3cc(C(N)Cc4ccc(O)cc4)nn3)CC2)nc(N2CCN(C(=O)[C@H](CCC(=O)O)n3cc(C(N)CC(C)C)nn3)CC2)n1 (some centres undefined)	3	-1	57*	2	12	0.4
CCOC(=O)CSc1cccc2cccnc12	91*	19	4	-3	-1	1
CN1CCN(C(c2ccccc2)c2ccccc2)CC1	·	-6	·	·	·	·
CC(=O)Nc1cccc(C(=O)/C=C/c2ccc[nH]2)c1	·	21	·	·	·	·
CCC(c1nnnn1C(C)(C)C)N(Cc1ccco1)Cc1cc2cccc(C)c2[nH]c1=O (centres undefined)	62*	4	2	0	7	1
CC(=O)OCC(=O)[C@@]1(O)CC[C@H]2[C@@H]3C[C@H](C)C4=CC(=O)C=C[C@]4(C)[C@H]3[C@@H](O)C[C@@]21C	·	0	·	·	·	·
O=C(COc1ccccc1-c1ccccc1)NNC(=O)NC1CCCCC1	2	-10	5	-1	4	0.9
Fc1ccccc1N1CCN(CC2CC3C=CC2C3)CC1 (centres undefined)	89*	6	3	0	1	1
CN1C/C(=C/c2ccncc2)C(=O)/C(=C/c2ccncc2)C1	·	-5	·	·	·	·
CCOC(=O)N1CCC(N2CCN(S(=O)(=O)c3ccc(C)cc3)CC2)CC1	85*	-5	7	0	-4	0.9
CCc1nn(CC(=O)NCCCN(CC)Cc2ccccc2)c(=O)c2cc3sccc3n12	55*	3	4	0	3	1
SMILES	Lmaj promast	PfG6PD inh	Diaphorase inh	Redox H2O2 prof	G6PDH counter	Diaphorase act
Cc1ccc(-c2nn(-c3ccccc3)cc2CNCc2ccccc2)cc1	62*	12	-11	0	9	1.1
COc1ccccc1CCC(=O)NNC(=O)c1ccc(Br)cc1	·	-11	·	·	·	·
Fc1ccc(CN2CCC(Cc3ccccc3)CC2)cc1F	·	-11	·	·	·	·
CCOc1ccc(OCc2cccc(C(=O)N/N=C/c3cccnc3)c2)cc1	58*	-1	-4	0	9	1
C/C(=C\C(=O)c1sccc1Cl)N(C)C	6	-6	-16	0	-3	1.2
CCC(C)[C@H](N)c1nnc(SCC(=O)c2ccc(Cl)cc2)o1 (some centres undefined)	90*	-15	9	0	11	0.9
CCNc1ccc(S(=O)(=O)N(C)C)cc1NCC(=O)Nc1ccccc1F	26	7	18	0	-3	0.8
Cc1ncc(CN2CCN(CCc3ccccc3)C(CCO)C2)s1 (centres undefined)	63*	7	17	0	8	0.8
COc1cccc(/C=C/C(=C2\C(=O)N(c3ccccc3)N=C2C)c2ccc(Br)cc2)c1OC	99*	-5	·	4	·	·
COc1ccc(Br)cc1C(=O)Nc1ccc(C(=O)O)cc1	-2	-1	92*	-1	4	0.1
CCOC(=O)c1cn(CC(=O)Nc2cccc(F)c2)nn1	-4	5	11	0	6	0.9
COc1cc(NC(=O)c2ccccc2)c(OC)cc1Cl	12	11	12	1	1	0.9
COc1ccccc1CN1CCCC(CN(CCN(C)C)C(=O)c2ccc(C)cc2)C1 (centres undefined)	·	6	·	·	·	·
Cc1cc(-c2n[nH]c(=S)n2/N=C/C=C/c2ccccc2)n[nH]1	1	25	50*	0	6	0.5
CS(=O)(=O)N(CC(=O)NC1CC1)C1CCCCC1	-3	-13	5	0	0	1
COc1ccccc1N1CCN(C2CCN(S(=O)(=O)c3ccc4ccccc4c3)CC2)CC1	55*	0	6	-3	-1	0.9

Bioassay records from PubChem BioAssay.
